A short description of test [1]: Activation of JNK phosphorylation in human NCI-H1703 cells assessed as increase in ATF3 protein level at 1 uM by Western blot analysis. It counts as cell-based. For orientation: In western blotting, separated proteins are transferred to a membrane and probed.
Test [2] is described as follows: Activation of JNK phosphorylation in human NCI-H1703 cells assessed as ATF2 phosphorylation at Thr71 at 1 uM pretreated for 30 mins by Western blot analysis in presence of JNK inhibitor 1,9-pyrazoloanthrone. In kind it is cell-based. Put shortly:
(§1)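 Before compound exposure (1 μM), H1703 cells received the JNK inhibitor 1,9-pyrazoloanthrone at 50 μM for 30 min. Phosphorylated JNK, ATF2 and c-jun, and ATF3 protein, then detected by Western blot. Representative blots shown.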

Test [3] can be described thus: Activation of JNK phosphorylation in human NCI-H1703 cells assessed as ATF2 phosphorylation at Thr71 at 1 uM by Western blot analysis. In kind it is cell-based. Put shortly:
(§2)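 Lysates immunoblotted with phospho-specific antibodies against SEK1/MKK4, SAPK/JNK, ATF2 and c-jun. Membranes reprobed for total SAPK/JNK as loading control. Representative blots shown.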

For test [4], the system named is NCI-H1703. Kind of test: Antitumor activity against human NCI-H1703 cells xenografted in athymic NCr Charles river nu/nu mouse assessed as reduction of tumor growth at 6 umol/kg, iv administered 3 times a week for 3 weeks relative to vehicle treated control. It counts as functional, organism-based. Put shortly: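 H1703 xenografts (5×10^6 cells s.c., flank) in 7-week-old female athymic NCr-nu/nu mice, treated from tumor size ≥2×2×2 mm. Mice killed 2 h after the last dose; tumors excised and weighed. 13–15 mice/group; Mann-Whitney test against vehicle.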
On the technique in general: In xenograft studies the graft and the host belong to different species.

Test [5] in a line: Activation of JNK phosphorylation in human NCI-H1703 cells assessed as c-jun phosphorylation at Ser63 at 1 uM pretreated for 30 mins by Western blot analysis in presence of JNK inhibitor 1,9-pyrazoloanthrone. It counts as cell-based. Put shortly: as §1
Test [6] in a line: Activation of JNK phosphorylation at Thr183 and Tyr185 in human NCI-H1703 cells at 1 uM pretreated for 1 hr measured after 30 mins by Western blot analysis in presence of ROS scavenger tiron.
Test [7] has as its system Mus musculus. As to the kind of experiment: Induction of JNK phosphorylation in human NCI-H1703 cells xenografted NCr nu/nu Charles river mouse tumor assessed as increase in ATF3 protein level at 6 umol/kg, iv administered 3 times a week for 3 weeks by immunohistochemical analysis. In kind it is functional, organism-based.
In test [8] the test system is NCI-H1703. Kind of test: Induction of apoptosis in human NCI-H1703 cells assessed as caspase 3 cleavage at 1 uM pretreated with ATF3 siRNA for 48 hrs before compound challenge measured after 8 hrs by Western blot analysis. In kind it is functional, cell-based. Put shortly: (§3)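 H1703 cells at 60% confluence transfected with ATF3 siRNA, nonsilencing siRNA or reagent only (mock). After 48 h, cells treated with 1 μM compound or equal-volume DMSO for 8 h, then lysed. Western blots probed for ATF3, cleaved PARP p85 and cleaved caspase-3, with β-actin as loading control.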

A short description of test [9]: Activation of JNK phosphorylation in human NCI-H1703 cells assessed as increase in ATF3 mRNA level at 5 uM after 1.5 hrs by quantitative real-time PCR analysis relative to control. In kind it is cell-based. The method, boiled down:
(§4)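 Cells were H1703 treated with compound or DMSO control. Total RNA was isolated and residual genomic DNA removed. ATF3 mRNA was measured by quantitative RT-PCR with β-actin as internal control. Reported as mean ± SE.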

Test [10] deals with NCI-H1703. As to the kind of experiment: Induction of apoptosis in human NCI-H1703 cells assessed as caspase 7 activation after 1 to 6 hrs by Western blot analysis. It counts as functional, cell-based.
The test system of test [11] is NCI-H1703. As to the kind of experiment: Induction of apoptosis in human NCI-H1703 cells assessed as apoptotic cells at 1 uM after 6 hrs by FACS analysis (reference value: 0.05%). It counts as functional. For orientation: A flow cytometer gives signals particle by particle.
For test [12], the system named is NCI-H1703. As to the kind of experiment: Induction of apoptosis in human NCI-H1703 cells assessed as PARP p85 cleavage at 1 uM pretreated with ATF3 siRNA for 48 hrs before compound challenge measured after 8 hrs by Western blot analysis. In kind it is functional, cell-based. The method, boiled down:
as §3

Test [13] has as its system NCI-H1703. Kind of test: Cell cycle arrest in human NCI-H1703 cells assessed as accumulation at G2 phase at 1 uM after 6 hrs by FACS analysis (reference value: 8%). In kind it is functional.
A short description of test [14]: Activation of JNK phosphorylation in human NCI-H1703 cells assessed as c-jun phosphorylation at Ser63 at 1 uM by Western blot analysis. In kind it is cell-based. Put shortly:
as §2

Test [15] in a line: Activation of JNK phosphorylation at Thr183 and Tyr185 in human NCI-H1703 cells at 1 uM within 30 mins by Western blot analysis. In kind it is cell-based.
Another test has as its system NCI-H2122. Kind of test: Antiproliferative activity against human NCI-H2122 cells after 72 hrs by MTT assay. In kind it is functional, cell-based. As to conditions: NCI-H2122, 72 h. Put shortly:
(§5)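 Compounds (10 mM DMSO stocks, final DMSO ≤0.1%) added at increasing concentrations in PBS, incubated 72 h at 37 °C. MTT read-out, six repeats per concentration, at least two independent experiments.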

Test [16] relates to NCI-H1703. As to the kind of experiment: Antitumor activity against human NCI-H1703 cells xenografted in NCr nu/nu Charles river mouse assessed as tissue death in tumor at 6 umol/kg, iv administered 3 times a week for 3 weeks by H and E staining method relative to control. In kind it is functional, organism-based. Put shortly: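 Female athymic NCr-nu/nu mice, 7 weeks old, received 5×10^6 H1703 cells s.c. in the flank. Tumors excised 2 h after the last dose, H&E stained, and scored for areas of cell death against vehicle controls.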

The subject of test [17] is Mus musculus. As to the kind of experiment: Induction of JNK phosphorylation in human NCI-H1703 cells xenografted NCr nu/nu Charles river mouse tumor at 6 umol/kg, iv administered 3 times a week for 3 weeks by immunohistochemical analysis. In kind it is functional, organism-based.
The target in test [18] is T1, Dual specificity mitogen-activated protein kinase kinase 4 (Homo sapiens) (UniProt P45985).
T1 sequence (whole entry): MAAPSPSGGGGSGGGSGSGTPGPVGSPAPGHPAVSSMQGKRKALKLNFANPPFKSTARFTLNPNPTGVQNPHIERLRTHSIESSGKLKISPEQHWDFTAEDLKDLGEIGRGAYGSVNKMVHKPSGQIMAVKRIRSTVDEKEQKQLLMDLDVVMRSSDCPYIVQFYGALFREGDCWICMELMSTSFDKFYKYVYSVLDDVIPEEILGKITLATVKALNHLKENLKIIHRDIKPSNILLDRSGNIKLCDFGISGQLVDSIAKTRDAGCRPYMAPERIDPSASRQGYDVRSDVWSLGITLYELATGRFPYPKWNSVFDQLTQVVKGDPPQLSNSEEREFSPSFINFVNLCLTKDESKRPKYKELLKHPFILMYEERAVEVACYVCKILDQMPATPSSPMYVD
As to the kind of experiment: Activation of SEK1 phosphorylation at Thr261 in human NCI-H1703 cells at 1 uM by Western blot analysis. It counts as cell-based. The method, boiled down:
as §2

Test [19] is described as follows: Activation of JNK phosphorylation in human NCI-H1703 cells assessed as increase in ATF3 mRNA level at 1 uM after 1.5 hrs by quantitative real-time PCR analysis relative to control. In kind it is cell-based. Put shortly:
as §4

The subject of test [20] is NCI-H1703. Kind of test: Antiproliferative activity against human NCI-H1703 cells after 72 hrs by MTT assay. The note with it: NCI-H1703, 72 h. It counts as functional, cell-based. The method, boiled down: as §5
The test system of test [21] is NCI-H1703. Kind of test: Induction of apoptosis in human NCI-H1703 cells assessed as caspase 3 activation after 1 to 6 hrs by Western blot analysis. It counts as functional, cell-based.

Calls of active or inactive are those of the source. The rule behind the calls is not given here.

`CCOC(=O)N1CCN(/[N+]([O-])=N/Oc2ccc([N+](=O)[O-])cc2[N+](=O)[O-])CC1`: the Activity entry was “tde” in test [1], 14.4% in the test on NCI-H1703 [11] and 37% in the test with NCI-H1703 [13]. The outcome (in [2]; in test [5]; in [6]; in the test on NCI-H1703 [8]; in the test on NCI-H1703 [12]) was inactive. For the same compound, the outcome (in test [3]; in the test with Mus musculus [7]; with NCI-H1703 [10]; in [14]; in [15]; in the test on NCI-H1703 [16]) was Active. Besides, the outcome (with Mus musculus [17]; in [18]; with NCI-H1703 [21]) was Active. Moreover, in the test with NCI-H1703 [4], the “growth inhibition (GI)” value is “Active”. Moreover, the fold change (FC) in [9] was determined as 10; in [19] it was 8. Moreover, the values for the IC50 with NCI-H2122 and in the test on NCI-H1703 [20] were 3170 nM and 570 nM, respectively.

What is called IC50 is the concentration that gives 50% inhibition.

The record behind these values is ChEMBL document CHEMBL1914422, “Activation of the c-Jun N-terminal kinase/activating transcription factor 3 (ATF3) pathway characterizes effective arylated diazeniumdiolate-based nitric oxide-releasing anticancer prodrugs” (J Med Chem, 2011).
